Results as given in ChEMBL document CHEMBL3525999, “In vivo biliary clearance should be predicted by intrinsic biliary clearance in sandwich-cultured hepatocytes” (Drug Metab Dispos, 2012).

Key:
[1] = In vivo apparent biliary clearance in iv dosed Sprague-Dawley rat by LC-MS/MS analysis; type: ADME, organism-based, Bile
[2] = Unbound fraction in Sprague-Dawley rat plasma at 100 uM by equilibrium dialysis method
[3] = In vivo intrinsic biliary clearance in iv dosed Sprague-Dawley rat by LC-MS/MS analysis; type: ADME, organism-based, Bile
Hepatocyte = assay: Drug uptake in sandwich cultured Sprague-Dawley rat hepatocytes by LC-MS/MS analysis; type: ADME, cell-based
Procedure, shortened: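 Hepatocytes came from male Sprague-Dawley rats by two-step collagenase perfusion (viability >90%). They were seeded at 5 × 10^5 cells/well on collagen, overlaid with Matrigel 0.25 mg/mL on day 2, and cultured 72 h. Cells were preincubated 10 min at 37°C in HBSS or Ca2+/Mg2+-free HBSS with 1 mmol/L EGTA. Substrate (0.5 or 1 μmol/L) was incubated 15 min. Cells were then rinsed ice-cold, lysed in Triton X-100, and analyzed by LC-MS/MS, normalized to BCA protein. n = 3.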

[4] = Drug uptake in iv dosed Sprague-Dawley rat liver after 5 hrs by LC-MS/MS analysis; type: ADME, organism-based; conditions: read-out: Drug uptake
Procedure, shortened: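 Rats (9 weeks old) were anesthetized with isoflurane, and the femoral vein and common bile duct were cannulated; animals were held in Bollman cages. Compound (1 mg/mL in saline, or in saline:dimethylacetamide 1:1) was infused IV at 0.2 mL/h to reach steady-state plasma levels. Livers were taken 5 h after infusion start, extracted with acetonitrile containing internal standard, and analyzed by LC-MS/MS. n = 5.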

[5] = Biliary excretion in Eisai hyperbilirubinemic mutant rat at 20 mg/kg, iv administered as single dose by HPLC analysis; type: ADME, organism-based; set-up: dose 20 mg/kg, route intravenous; conditions: bile, read-out: Drug excretion
[6] = Total clearance in Eisai hyperbilirubinemic mutant rat at 20 mg/kg, iv administered as single dose by HPLC analysis; type: ADME, organism-based; set-up: dose 20 mg/kg, route intravenous; conditions: in vivo
[7] = Total clearance in rat; type: ADME, organism-based; conditions: in vivo
[8] = Biliary excretion in rat; type: ADME; conditions: bile, read-out: Drug excretion

CL(app) [1] [mL/min/kg]	fraction unbound at 100 µM [2]	CL [3] [mL/min/kg]	Drug uptake (Hepatocyte) [µmol/L]	concentration at 5 h [4] [µM]	dose excreted [5] [%]	clearance [6] [mL/min/kg]	clearance [7] [mL/min/kg]	dose excreted [8] [%]	SMILES
3.5	0.003	1.18	17.5	17.4					CCCCC(=O)N(Cc1ccc(-c2ccccc2-c2nnn[nH]2)cc1)[C@H](C(=O)O)C(C)C
6.22	0.738	3.57	11.4	5.1					CO[C@@]1(NC(=O)CSCC#N)C(=O)N2C(C(=O)O)=C(CSc3nnnn3C)CS[C@@H]21 [CEFMETAZOLE]
			2.6	2.5					CCN1CCN(C(=O)N[C@@H](C(=O)N[C@@H]2C(=O)N3C(C(=O)O)=C(CSc4nnnn4C)CS[C@H]23)c2ccc(O)cc2)C(=O)C1=O [CEFOPERAZONE]
4.72	0.158	3.357	1	2.6	57.8	8.15			Cc1cc(O)c(C(=O)N[C@@H](C(=O)N[C@@H]2C(=O)N3C(C(=O)O)=C(CSc4nnnn4C)CS[C@H]23)c2ccc(O)cc2)cn1 [CEFPIRAMIDE]
2.8	0.01	1.11	26	19.1					CCCc1nc(C(C)(C)O)c(C(=O)O)n1Cc1ccc(-c2ccccc2-c2nnn[nH]2)cc1 [OLMESARTAN]
27.4	0.705	6.723	1.9	1.9					CC[C@H](C)C(=O)O[C@H]1C[C@H](O)C=C2C=C[C@H](C)[C@H](CC[C@@H](O)C[C@@H](O)CC(=O)O)[C@H]21 [PRAVASTATIN]
24.17	0.035	2.505	11.8	7.1					CC(C)c1nc(N(C)S(C)(=O)=O)nc(-c2ccc(F)cc2)c1/C=C/[C@@H](O)C[C@@H](O)CC(=O)O [ROSUVASTATIN]
5.3	0.747	0.458	3.3	6.9			40.1	13.2	CC[C@@]1(O)C(=O)OCc2c1cc1n(c2=O)Cc2cc3c(CN(C)C)c(O)ccc3nc2-1 [TOPOTECAN]
